Holding throughout (assay type): cell-based
Data set [1] is described as follows: Inhibition of GLUT in HEK293 cells assessed as reduction in 2-deoxyglucose uptake pretreated for 10 mins followed by 2-deoxyglucose addition in presence of sodium buffer measured after 1 hr by resazurin dye based fluorescence assay. To be noted: human.
The nature of data set [2]: Inhibition of GLUT in HEK293 cells assessed as reduction in 2-deoxyglucose uptake pretreated for 10 mins followed by 2-deoxyglucose addition in presence of choline buffer measured after 1 hr by resazurin dye based fluorescence assay. To be noted: human. (In general: Resazurin is reduced to fluorescent resorufin, in cell work by metabolically active cells.)
Another data set relates to HEK293. The experiment in a line: Cytotoxicity in HEK293 cells assessed as cell viability at 100 uM measured after 20 to 24 hrs by Cell-Titer Blue fluorescence assay. The settings on record: human, hek293, 100 µM. A digest of the protocol: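 HEK293 cells (DMEM, 10% FBS, 37 °C, 5% CO2) seeded 2.0 × 10^4 cells/well 24 h before; compound at 100 µM in triplicate, 20-24 h at 37 °C; CellTiter-Blue 4 h at 37 °C; fluorescence ex 560/em 590 nm; viability as treated/untreated fluorescence ratio, %. DMSO-treated wells run alongside. Mean ± SD of three independent experiments.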

Data set [3] has as its target T1, Sodium/glucose cotransporter 2 (Homo sapiens, UniProt P31639).
T1 sequence (P31639 whole entry): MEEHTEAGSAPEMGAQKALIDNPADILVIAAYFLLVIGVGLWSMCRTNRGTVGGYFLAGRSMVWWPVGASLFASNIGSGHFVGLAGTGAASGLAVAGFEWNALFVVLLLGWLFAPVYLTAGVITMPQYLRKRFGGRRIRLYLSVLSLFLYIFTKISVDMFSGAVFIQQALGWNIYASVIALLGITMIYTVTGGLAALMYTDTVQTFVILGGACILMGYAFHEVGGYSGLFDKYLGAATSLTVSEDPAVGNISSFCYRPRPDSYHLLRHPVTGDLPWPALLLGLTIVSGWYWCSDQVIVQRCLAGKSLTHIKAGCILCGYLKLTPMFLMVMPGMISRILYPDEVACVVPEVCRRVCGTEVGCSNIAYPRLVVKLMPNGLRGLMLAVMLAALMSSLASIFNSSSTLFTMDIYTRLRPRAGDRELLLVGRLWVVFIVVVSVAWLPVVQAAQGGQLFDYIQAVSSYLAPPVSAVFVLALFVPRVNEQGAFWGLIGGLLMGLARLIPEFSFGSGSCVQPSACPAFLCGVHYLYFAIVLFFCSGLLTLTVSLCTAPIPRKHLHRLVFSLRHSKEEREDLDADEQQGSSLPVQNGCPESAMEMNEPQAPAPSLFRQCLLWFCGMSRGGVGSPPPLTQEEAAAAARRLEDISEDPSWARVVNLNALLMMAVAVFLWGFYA
The experiment in a line: Inhibition of human SGLT2 expressed in HEK293 cells assessed as reduction in 2-deoxyglucose uptake pretreated for 10 mins followed by 2-deoxyglucose addition in presence of sodium buffer measured after 1 hr by resazurin dye based fluorescence assay.

The target in data set [4] is T2, Sodium/glucose cotransporter 2 (Homo sapiens) (UniProt P31639).
T2 sequence (whole entry): T1 sequence (P31639 whole entry)
The data set can be described thus: Inhibition of human SGLT2 expressed in HEK293 cells assessed as reduction in 2-deoxyglucose uptake at 100 uM pretreated for 10 mins followed by 2-deoxyglucose addition in presence of sodium buffer measured after 1 hr by resazurin dye based fluorescence assay. In short, it runs like this: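 Stably transfected HEK293 expressing human SGLT2 (pCMV6-Neo, G418-selected), 2.0 × 10^4 cells/well, 24 h; 1 h preincubation in KRPH buffer at 37 °C; compound 100 µM; 2-deoxyglucose 1 mM, 1 h at 37 °C; NaOH lysis at 80-85 °C, neutralised; enzymatic cycling (G6PDH, NADP+, diaphorase, 10 µM resazurin, pH 8.2) 15-20 h; fluorescence ex 560/em 590 nm. Mean ± SD, three independent experiments.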

For data set [5], the target named is T3, Sodium/glucose cotransporter 1 (Homo sapiens, UniProt P13866).
T3 sequence (P13866 whole entry): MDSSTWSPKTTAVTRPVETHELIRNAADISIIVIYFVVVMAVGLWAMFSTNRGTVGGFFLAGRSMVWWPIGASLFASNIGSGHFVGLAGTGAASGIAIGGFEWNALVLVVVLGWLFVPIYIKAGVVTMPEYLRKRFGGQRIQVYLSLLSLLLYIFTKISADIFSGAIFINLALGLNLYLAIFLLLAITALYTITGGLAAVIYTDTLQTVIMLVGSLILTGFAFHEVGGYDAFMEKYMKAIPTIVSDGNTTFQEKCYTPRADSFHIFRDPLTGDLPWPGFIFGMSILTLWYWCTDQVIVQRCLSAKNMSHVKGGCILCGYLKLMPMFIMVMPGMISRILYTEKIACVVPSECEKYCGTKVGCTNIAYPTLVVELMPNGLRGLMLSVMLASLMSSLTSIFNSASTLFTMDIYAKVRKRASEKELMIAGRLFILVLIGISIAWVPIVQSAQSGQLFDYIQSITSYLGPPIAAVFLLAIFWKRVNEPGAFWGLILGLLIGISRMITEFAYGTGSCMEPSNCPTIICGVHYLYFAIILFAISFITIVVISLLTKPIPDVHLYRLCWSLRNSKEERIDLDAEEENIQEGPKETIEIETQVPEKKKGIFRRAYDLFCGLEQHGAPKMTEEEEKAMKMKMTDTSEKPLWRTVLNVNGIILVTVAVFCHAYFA
The experiment in a line: Inhibition of human SGLT1 expressed in HEK293 cells assessed as reduction in 2-deoxyglucose uptake at 100 uM pretreated for 10 mins followed by 2-deoxyglucose addition in presence of sodium buffer measured after 1 hr by resazurin dye based fluorescence assay. To be noted: hek293, 1 h.

The nature of data set [6]: Inhibition of GLUT in HEK293 cells assessed as reduction in 2-deoxyglucose uptake at 100 uM pretreated for 10 mins followed by 2-deoxyglucose addition in presence of choline buffer measured after 1 hr by resazurin dye based fluorescence assay. To be noted: human. In short, it runs like this:
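SGLT1 and SGLT2 stable HEK293 lines (G418-selected) assayed in sodium-free buffer, NaCl replaced by choline chloride; compounds at 100 µM; phlorizin and cytochalasin B as controls. 2-deoxyglucose 1 mM, 1 h at 37 °C; lysis in 0.1 M NaOH, 80-85 °C 40 min, neutralised; G6PDH/NADP+/diaphorase/resazurin cycling 15-20 h at 37 °C; resorufin fluorescence ex 560/em 590 nm.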

Calls of active or inactive are those of the source. The calls are words filed in the database; no cut-off is given here.

On to `C=C1[C@@H](C)[C@H]2[C@H](Cc3ccccc3)NC(=O)[C@]23OC(=O)/C=C/[C@H](O)CCC[C@@H](C)C/C=C/[C@H]3[C@@H]1O` [CYTOCHALASIN B], for which the “inhibition (INH)” value in data set [1] and in data set [2] was “Active” throughout.
Turning to `CCOc1ccc(/C=C/C(=O)c2c(O)cc(O)cc2O)cc1`, the Activity entry with HEK293 is “Non-Toxic”. Also, the IC50 (usually the concentration that inhibits the measured activity by half) in data set [3] worked out at 26 µM. For the same compound, the inhibition result in data set [4] was “Active”. Also, the “inhibition (INH)” value in data set [5] and in data set [6] was “Active” throughout.
Turning to `O=C(/C=C/c1ccc(Br)cc1)c1c(O)cc(O)cc1O` [4-BROMO-2',4',6'-TRIHYDROXYCHALCONE], the Activity entry with HEK293 is “Non-Toxic”. Moreover, the IC50 in data set [3] turned out to be 23.5 µM. Moreover, the inhibition entry in data set [4] was “Active”. Further, the “inhibition (INH)” value in data set [5] and in data set [6] was “Active” throughout.

The values above are taken from ChEMBL document CHEMBL4002619, “Targeting Type 2 Diabetes with C-Glucosyl Dihydrochalcones as Selective Sodium Glucose Co-Transporter 2 (SGLT2) Inhibitors: Synthesis and Biological Evaluation” (J Med Chem, 2017).
